Data as given in ChEMBL document CHEMBL4393708, “Pyridinylimidazoles as dual glycogen synthase kinase 3β/p38α mitogen-activated protein kinase inhibitors” (Eur J Med Chem, 2019).

Legend:
[1] = molecular target: T1, Mitogen-activated protein kinase 14 (Homo sapiens, UniProt Q16539); assay: Inhibition of p38alpha MAPK (unknown origin) using ATF-2 as substrate after 1 hr by ELISA
[2] = molecular target: Glycogen synthase kinase-3 beta (Homo sapiens, UniProt P49841); assay: Competitive inhibition of human recombinant full length GSK3beta using YRRAAVPPSPSLSRHSSPHQ(pS)EDEEE as substrate preincubated with enzyme for 10 mins followed by substrate and 25 uM ATP addition measured after 60 mins by ADP-Glo luminescence assay
Chain of Glycogen synthase kinase-3 beta (P49841 whole entry): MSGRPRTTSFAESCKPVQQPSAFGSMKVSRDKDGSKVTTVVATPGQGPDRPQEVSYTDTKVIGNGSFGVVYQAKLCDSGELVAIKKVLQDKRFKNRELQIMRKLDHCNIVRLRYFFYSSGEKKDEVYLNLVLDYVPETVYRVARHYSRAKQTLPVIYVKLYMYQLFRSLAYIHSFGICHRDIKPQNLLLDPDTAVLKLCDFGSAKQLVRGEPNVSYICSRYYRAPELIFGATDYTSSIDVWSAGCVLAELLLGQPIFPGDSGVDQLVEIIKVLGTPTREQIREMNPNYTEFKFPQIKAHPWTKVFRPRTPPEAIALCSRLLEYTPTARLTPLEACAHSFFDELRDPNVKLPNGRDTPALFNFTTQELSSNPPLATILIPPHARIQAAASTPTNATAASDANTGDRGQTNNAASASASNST
In short: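 Compounds in serial dilutions were preincubated with kinase for 10 min at rt. Substrate/ATP was then added and the reaction ran 60 min at rt. ADP-Glo reagent 60 min, detection reagent 30 min, then luminescence read (500 ms integration).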

[3] = molecular target: T1, Mitogen-activated protein kinase 14; assay: Inhibition of human recombinant p38alpha MAPK upto 10000 nM using Ulight-CFFKNIVTPRTPPPSQGK-amide as substrate measured after 30 mins by LANCE assay relative to control
[4] = Metabolic stability in human liver microsomes assessed as parent compound remaining after 240 mins by LC-MS analysis relative to control; type: ADME, Microsome; settings: read-out: Stability
[5] = species on record: Homo sapiens; assay: Selectivity ratio, Ratio of IC50 for human recombinant full length GSK3beta to IC50 for p38alpha MAPK (unknown origin)
In short: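 GSK3β was measured by ADP-Glo using 0.58 ng/µL recombinant human enzyme, 25 µM ATP and 0.2 µg/µL substrate peptide G50-58. Kinase was preincubated with serial compound dilutions for 10 min at rt, then reacted for 60 min at rt, with luminescence read-out. p38α inhibition was measured by ELISA.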

[6] = Metabolic stability in human liver microsomes assessed as parent compound remaining after 120 mins by LC-MS analysis relative to control; type: ADME, Microsome; settings: read-out: Stability
[7] = Metabolic stability in human liver microsomes assessed as parent compound remaining after 30 mins by LC-MS analysis relative to control; type: ADME, Microsome; settings: read-out: Stability
[8] = Metabolic stability in human liver microsomes assessed as parent compound remaining after 60 mins by LC-MS analysis relative to control; type: ADME, Microsome; settings: read-out: Stability
[9] = molecular target: Glycogen synthase kinase-3 alpha (Homo sapiens, UniProt P49840); assay: Inhibition of human recombinant full length GSK3alpha using YRRAAVPPSPSLSRHSSPHQ(pS)EDEEE as substrate preincubated with enzyme for 10 mins followed by substrate and 25 uM ATP addition measured after 60 mins by ADP-Glo luminescence assay
Chain of Glycogen synthase kinase-3 alpha (P49840 whole entry): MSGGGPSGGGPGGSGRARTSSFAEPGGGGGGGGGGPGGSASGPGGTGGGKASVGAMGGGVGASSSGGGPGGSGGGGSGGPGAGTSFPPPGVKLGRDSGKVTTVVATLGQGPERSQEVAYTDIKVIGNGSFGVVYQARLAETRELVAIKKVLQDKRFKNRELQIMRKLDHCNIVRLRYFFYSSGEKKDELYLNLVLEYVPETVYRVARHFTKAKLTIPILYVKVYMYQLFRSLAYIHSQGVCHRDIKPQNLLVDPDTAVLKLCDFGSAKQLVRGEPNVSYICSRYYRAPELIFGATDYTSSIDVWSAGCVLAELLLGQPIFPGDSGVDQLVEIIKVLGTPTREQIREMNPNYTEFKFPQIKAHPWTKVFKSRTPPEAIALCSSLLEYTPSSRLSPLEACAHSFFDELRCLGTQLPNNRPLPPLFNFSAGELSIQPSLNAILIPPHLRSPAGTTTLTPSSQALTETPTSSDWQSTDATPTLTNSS
In short: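 Recombinant human GSK3α at 0.50 ng/µL, 25 µM ATP, 0.2 µg/µL substrate G50-58, serial compound dilutions. Kinase was preincubated with compound 10 min at rt, then run 60 min at rt after substrate/ATP addition. ADP-Glo reagent 60 min, detection reagent 30 min, luminescence read. Uninhibited-kinase and ATP/substrate-only controls were included.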

[10] = Metabolic stability in human liver microsomes assessed as parent compound remaining after 20 mins by LC-MS analysis relative to control; type: ADME, Microsome; settings: read-out: Stability
[11] = Metabolic stability in human liver microsomes assessed as parent compound remaining after 10 mins by LC-MS analysis relative to control; type: ADME, Microsome; settings: read-out: Stability
[12] = Metabolic stability in human liver microsomes assessed as parent compound remaining after 180 mins by LC-MS analysis relative to control; type: ADME, Microsome; settings: read-out: Stability
[13] = Drug uptake in RjOrl:Swiss CD-1 mouse brain at 10 mg/kg, iv administered as single dose measured after 2 hrs by LC-MS analysis; type: ADME, organism-based; settings: read-out: Drug uptake
In short: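 Adult male RjOrl:Swiss CD-1 mice got one intravenous dose of 10 mg/kg. Plasma was sampled at 10, 30 and 120 min. After the last sample the mice were sacrificed and brains dissected. Blood and brain samples were prepared and analysed by LC-MS for parent and sulfoxide metabolite; brain levels reported as ng/g.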

[14] = test system: Blood; assay: Inhibition of LPS-induced TNFalpha production in human whole blood preincubated with compound for 15 mins followed by LPS addition measured after 2.5 hrs by ELISA; type: functional, tissue-based

T1 sequence (Q16539 whole entry): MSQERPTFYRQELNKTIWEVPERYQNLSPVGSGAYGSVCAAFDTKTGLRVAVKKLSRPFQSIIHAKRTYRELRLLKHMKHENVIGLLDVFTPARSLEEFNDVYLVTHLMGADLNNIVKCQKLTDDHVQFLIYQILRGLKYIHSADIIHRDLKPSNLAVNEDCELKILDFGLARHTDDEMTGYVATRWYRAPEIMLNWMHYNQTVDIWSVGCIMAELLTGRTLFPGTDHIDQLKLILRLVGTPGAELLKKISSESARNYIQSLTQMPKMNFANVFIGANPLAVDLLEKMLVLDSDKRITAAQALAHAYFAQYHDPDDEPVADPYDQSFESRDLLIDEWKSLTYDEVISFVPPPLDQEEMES

Row | SMILES | IC50 [1] | IC50 [2] | also measured
1 | Cc1nc(-c2ccc(F)cc2)c(-c2ccnc(NC(=O)C3CC3)c2)[nH]1 | 19 nM | 53 nM | 
2 | O=C(Nc1cc(-c2[nH]cnc2-c2ccc(F)cc2)ccn1)C1CC1 | 19 nM | 64 nM | 
3 | CSc1nc(-c2ccc(F)cc2)c(-c2ccnc(NC(=O)CC3CC3)c2)[nH]1 | 15 nM | 215 nM | 
4 | CSc1nc(-c2ccc(F)cc2)c(-c2ccnc(NC(=O)C3CCCO3)c2)[nH]1 (centres undefined) | 28 nM | 527 nM | 
5 | C[S+]([O-])c1nc(-c2ccc(F)cc2)c(-c2ccnc(NC(=O)C3CCC3)c2)[nH]1 (centres undefined) | 29 nM | 428 nM | 
6 | O=C(Nc1cc(-c2[nH]c(-c3ccco3)nc2-c2ccc(F)cc2)ccn1)C1CC1 | 18 nM | 156 nM | 
7 | CSc1nc(-c2ccc(F)cc2)c(-c2ccnc(NC(=O)[C@@H]3C[C@H]3c3ccccc3)c2)[nH]1 (relative stereo) | 15 nM | 808 nM | 
8 | CC(=O)Nc1cc(-c2[nH]c(SCc3ccccc3)nc2-c2ccc(F)cc2)ccn1 | 51 nM | 560 nM | 
9 | CSc1nc(-c2ccc(F)cc2)c(-c2ccnc(NC(=O)c3ccoc3)c2)[nH]1 | 22 nM | 3650 nM | 
10 | Cc1ncc(-c2ccnc(NC(=O)C3CC3)c2)[nH]1 |  | 1680 nM | inhibition [3]: 1%
11 | O=C(Nc1cc(-c2[nH]c(-c3ccccc3)nc2-c2ccc(F)cc2)ccn1)C1CC1 | 27 nM | 570 nM | 
12 | CSc1nc(-c2ccc(F)cc2)c(-c2ccnc(NC(=O)C3CCC(=O)C3)c2)[nH]1 (centres undefined) | 21 nM | 73 nM | 
13 | CSc1nc(-c2ccc(F)cc2)c(-c2ccnc(NC(=O)c3ccccn3)c2)[nH]1 | 42 nM | > 10000 nM | 
14 | CSc1nc(-c2ccc(F)cc2)c(-c2ccnc(NC(=O)[C@H]3C[C@H](Cl)C3)c2)[nH]1 | 38 nM | 395 nM | 
15 | CSc1nc(-c2ccc(F)cc2)c(-c2ccnc(NC(=O)C3CC3)c2)n1C | 222 nM | 638 nM | 
16 | COc1cc(CC(=O)Nc2cc(-c3[nH]c(SC)nc3-c3ccc(F)cc3)ccn2)cc(OC)c1OC | 13 nM | 510 nM | 
17 | COc1ccc(CCC(=O)Nc2cc(-c3[nH]c(SC)nc3-c3ccc(F)cc3)ccn2)cc1 | 55 nM | 542 nM | 
18 | O=C(Cc1ccc(F)cc1)Nc1cc(-c2[nH]c(SCc3ccccc3)nc2-c2ccc(F)cc2)ccn1 | 3 nM | 1500 nM | remaining at 4 h [4]: 66%; Ratio IC50 [5]: > 500
19 | O=C(Nc1cc(-c2[nH]c(Cc3ccccc3)nc2-c2ccc(F)cc2)ccn1)C1CC1 | 18 nM | 59 nM | remaining at 2 h [6]: 69.8%; remaining at 0.5 h [7]: 78.1%; remaining at 1 h [8]: 69.4%; IC50 [9]: 428 nM; remaining at 4 h [4]: 66.1%; remaining at 20 min [10]: 83.6%; remaining at 10 min [11]: 92.4%; remaining at 3 h [12]: 68.7%

Row | SMILES | IC50 [1] | IC50 [2] | also measured
20 | O=C(Nc1cc(-c2[nH]c(CCc3ccccc3)nc2-c2ccc(F)cc2)ccn1)C1CC1 | 20 nM | 133 nM | 
21 | COc1cc(CCC(=O)Nc2cc(-c3[nH]c(SCc4ccccc4)nc3-c3ccc(F)cc3)ccn2)cc(OC)c1OC | 61 nM | 1150 nM | 
22 | CSc1nc(-c2ccc(F)cc2)c(-c2ccnc(NC(=O)C3CC(=O)C3)c2)[nH]1 | 20 nM | 183 nM | 
23 | O=C(Nc1cc(-c2[nH]c(SCc3ccccc3)nc2-c2ccc(F)cc2)ccn1)C1CCCC1 | 20 nM | 663 nM | 
24 | CSc1nc(-c2ccc(F)cc2)c(-c2ccnc(NC(C)=O)c2)[nH]1 | 45 nM | 152 nM | 
25 | C[S+]([O-])c1nc(-c2ccc(F)cc2)c(-c2ccnc(NC(=O)C3CC3)c2)[nH]1 (centres undefined) | 44 nM | 236 nM | IC50 [9]: 1340 nM; concentration at 2 h [13]: 65.8 ng/g
26 | COc1cc(CCC(=O)Nc2cc(-c3[nH]c(SC)nc3-c3ccc(F)cc3)ccn2)cc(OC)c1OC | 88 nM | 363 nM | IC50 [9]: 2050 nM
27 | COc1cccc(CCC(=O)Nc2cc(-c3[nH]c(SC)nc3-c3ccc(F)cc3)ccn2)c1 | 36 nM | 471 nM | 
28 | O=C(Nc1cc(-c2[nH]c(SCc3ccccc3)nc2-c2ccc(F)cc2)ccn1)C1CC1 | 41 nM | 229 nM | IC50 [9]: 853 nM
29 | CSc1nc(-c2ccc(F)cc2)c(-c2ccnc(NC(=O)C3CCCC3)c2)[nH]1 | 40 nM | 136 nM | 
30 | CSc1nc(-c2ccc(F)cc2)c(-c2ccnc(NC(=O)C3(C(F)(F)F)CC3)c2)[nH]1 | 184 nM | > 10000 nM | 
31 | CSc1nc(-c2ccnc(NC(=O)C3CC3)c2)c(-c2ccc(F)cc2)n1C | 1600 nM | 1780 nM | 
32 | C[S+]([O-])c1ccc(-c2nc(-c3ccc(F)cc3)c(-c3ccncc3)[nH]2)cc1 (centres undefined) [SB-203580] |  |  | IC50 [14]: 3200 nM
33 | CSc1nc(-c2ccc(F)cc2)c(-c2ccnc(NC(=O)[C@H]3C[C@@H](Cl)C3)c2)[nH]1 | 18 nM | 170 nM | 
34 | CSc1nc(-c2ccc(F)cc2)c(-c2ccnc(NC(=O)CCc3ccc(C(F)(F)F)cc3)c2)[nH]1 | 27 nM | 956 nM | 
35 | CSc1nc(-c2ccc(F)cc2)c(-c2ccnc(NCC3CC3)c2)[nH]1 | 14 nM | > 10000 nM | 
36 | CSc1nc(-c2ccc(F)cc2)c(-c2ccnc(NC(=O)C3CCC3)c2)[nH]1 | 27 nM | 132 nM | 
37 | CSc1nc(-c2ccc(F)cc2)c(-c2ccnc(NC(=O)Cc3ccc(C(F)(F)F)cc3)c2)[nH]1 | 29 nM | 3240 nM | 
38 | CSc1nc(-c2ccc(F)cc2)c(-c2ccnc(NC(=O)CN3CCCC3=O)c2)[nH]1 | 23 nM | 126 nM | 
